# Hits are enriched below; roughly 2.9% of the tested compounds scored in any of these assays.
# Apaf1 inhib: inhibitors of human Apaf-1 apoptosome | O14727 | reconstituted apoptosome caspase-3 activity, DEVD-Rh110 fluorescence | inhibition, % at 20 µM | 0.71% of 330,000 active | AID 489030; active means inhibition of at least 40% at 20 µM;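 further: plate controls were DMSO wells for no effect and DEVD-CHO caspase inhibitor wells for full effect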
#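 Assay system: Apoptosome proteins | Medium: pH 7.5 Hepes buffer with CHAPS, BSA, DTT | Also added: Cytochrome c and DEVD-Rh110 substrate | Times: 30 min plus 50 min, RT | Detection: Rhodamine 110 fluorescence at Ex 480/Em 540 nm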
# SENP8 block-1: blocks human SENP8 cleavage of Nedd8 substrate | Q96LD8 | recombinant SENP8, Nedd8 substrate fluorescence | inhibition, % at 20 µM | 0.64% of 360,000 active; in the data active means inhibition mostly above about 40%, no sharp cut-off; inactive means mostly below about 27%
# SENP7 inh: blocks the human protease SENP7. Q9BQF6. recombinant SENP7, Z-RLRGG-aminoluciferin luminescence, 40 min. inhibition, % at 5 µM. 1.5% of 330,000 active. AID 434973;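 active means inhibition above about 50% at the single test dose, limit read from the data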;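 further: plate controls were DMSO with enzyme for no effect and no enzyme buffer wells for full effect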
# Target sequence (Q9BQF6 706-1050 limits assumed): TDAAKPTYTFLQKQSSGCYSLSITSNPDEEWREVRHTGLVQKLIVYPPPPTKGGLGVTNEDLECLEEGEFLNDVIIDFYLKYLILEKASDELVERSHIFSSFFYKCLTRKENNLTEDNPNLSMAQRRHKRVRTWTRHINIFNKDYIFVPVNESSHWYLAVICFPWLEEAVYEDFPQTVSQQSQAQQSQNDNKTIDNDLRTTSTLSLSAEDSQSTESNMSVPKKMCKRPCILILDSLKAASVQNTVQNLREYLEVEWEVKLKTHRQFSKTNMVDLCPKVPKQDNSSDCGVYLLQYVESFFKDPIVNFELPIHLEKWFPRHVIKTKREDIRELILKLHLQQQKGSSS
# SENP8 block-2: blocks the human protease SENP8; purified SENP8, Z-RLRGG-aminoluciferin cleavage, luminescence; Q96LD8; inhibition, % at 10 µM; 1.2% of 330,000 active; AID 2540; in the data active means inhibition above about 50%
# SENP1 FRET inh: blocks the human SENP1 SUMO protease catalytic domain. inhibition, % at 10 µM. 0.21% of 360,000 active. Q9P0U3. recombinant SENP1 catalytic domain, CyPet-SUMO1-YPet FRET cleavage. AID 624204;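 active means inhibition at least 30% at 10 µM, raw YFP signal under a set limit, fluorescence ratio 0.5 to 1.5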;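 further: 0% = enzyme with DMSO and 100% = no enzyme wells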
#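 system = hSENP1 catalytic domain, recombinant | reagent = SFCypet-SUMO1-SFYpet substrate at 25 nM | doses = one dose per compound, 10 µM, 0.5% DMSO | incubation = enzyme reaction for 50 min at room temperature, dark | measured by = FRET, CFP and YFP emission | controls = no-enzyme low, enzyme-DMSO high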
# SENP6 block: SENP6 protease inhibition | 1.8% of 330,000 active | Q9GZR1 | inhibition, % at 10 µM | Recombinant SENP6 catalytic domain, aminoluciferin luminescence;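 active means inhibition above about 50% at the single tested dose, limit read from the data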;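 further: plate controls were DMSO wells with enzyme for no effect and DMSO wells lacking enzyme for full effect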
# SENP8 confirm: confirmation of human SENP8 protease inhibitors | 40% of 6,200 active | Recombinant SENP8, Z-RLRGG-aminoluciferin luminescence, 60 min | shares compounds with SENP7 inh | inhibition, % at 12.5 µM;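 active means mean inhibition across replicates above about 50%, limit read from the data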
# SENP6 conf: human SENP6 inhibition, confirmed; 58% of 6,200 active; recombinant SENP6, Z-RLRGG-aminoluciferin luminescence; shares compounds with SENP7 inh; AID 488915; inhibition, % at 12.5 µM
# SENP7 conf: confirmation of human SENP7 protease inhibitors; shares compounds with SENP7 inh; recombinant SENP7, Z-RLRGG-aminoluciferin luminescence, 40 min; inhibition, % at 12.5 µM; 69% of 6,200 active
# Casp3 SENP sel: selectivity test for SENP inhibitors: human caspase-3 inhibition; purified caspase-3, Z-DEVD-aminoluciferin luminescence, 60 min; inhibition, % at 12.5 µM; shares compounds with SENP7 inh; 60% of 6,200 active;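 active means mean inhibition above about 50%, limit read from the data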;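 further: plate controls were enzyme with DMSO for no effect and wells without caspase-3 for full effect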
# Target sequence (P42574 28-227 limits assumed): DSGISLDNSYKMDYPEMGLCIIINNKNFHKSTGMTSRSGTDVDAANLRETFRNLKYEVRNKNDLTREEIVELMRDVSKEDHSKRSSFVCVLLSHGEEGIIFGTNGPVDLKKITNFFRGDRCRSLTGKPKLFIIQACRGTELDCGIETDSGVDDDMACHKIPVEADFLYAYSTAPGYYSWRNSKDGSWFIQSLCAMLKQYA
# SENP luc ctr: interferes with luciferase luminescence in SENP counter-screen; shares compounds with SENP7 inh; AID 488919; 39% of 6,200 active; Pre-incubated SENP8/Z-RLRGG-aminoluciferin, luciferase luminescence interference; inhibition, % at 12.5 µM;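 active means mean inhibition above about 50% when retested at one dose, limit read from the data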;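 further: plate controls were DMSO wells with completed reaction for no effect and substrate without enzyme for full effect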
# The depositor's hits bear a star; / = not tested or not shown.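 How the source made its calls, unless noted: active means mean inhibition above about 50% in the one-dose retest (limit read from the data); inactive means the rest.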
SMILES,Apaf1 inhib,SENP8 block-1,SENP7 inh,SENP8 block-2,SENP1 FRET inh,SENP6 block,SENP8 confirm,SENP6 conf,SENP7 conf,Casp3 SENP sel,SENP luc ctr
O=C(Nc1ccccc1C(=O)NCc1ccco1)c1ccccc1,-1.7,18.4,-4.9,0.8,1.1,-16.4,/,/,/,/,/
Cc1cc(C)n(-c2ccc(C(=O)N3CCN(S(=O)(=O)c4ccc(Cl)cc4)CC3)cc2)n1,20.7,3.5,-2.6,-11.7,0.3,-18.0,/,/,/,/,/
N#C/C(=C\c1ccc(Sc2ccccc2)o1)c1nc2ccccc2[nH]1,6.3,-95.8,94.0*,23.3,-30.0,46.3,62.1*,47.8,98.6*,77.7*,66.9*
N#Cc1ccc(C(=O)Nc2nnc(-c3ccccn3)o2)cc1,-7.6,4.5,58.2*,50.9*,-0.9,69.1*,64.2*,60.4*,88.7*,86.2*,56.4*
CCN(CC)c1ccc(NC(=O)COC(=O)c2cccs2)cc1,1.6,6.3,56.3*,23.5,1.1,53.3*,28.7,26.2,61.8*,47.2,3.2
COc1cc(/C=N/NS(=O)(=O)c2ccc3ccccc3c2)ccc1OCc1ccc(C(=O)O)cc1,0.7,-0.2,1.1,17.7,-0.2,42.7,/,/,/,/,/
CCC1=NN(C(=O)c2ccc(Cl)cc2)C(O)(c2ccc(C)cc2)C1 (centres undefined),11.5,7.9,11.1,0.8,-1.4,9.0,/,/,/,/,/
O=C(Nc1cccc(-n2cnnn2)c1)c1ccoc1COc1ccc(Cl)cc1,20.2,12.5,-1.0,-4.5,-0.2,-13.3,/,/,/,/,/
CCOC(=O)[C@]12CCC=C1N(Cc1ccc(Cl)cc1Cl)C(=O)[C@H](CC(=O)NCC1CCCCC1)C2,/,4.9,/,/,1.6,/,/,/,/,/,/
CCOC1=NN(c2ccc(Cl)cc2)C(=O)/C1=C\N(C)C,11.5,21.5,3.3,1.8,0.4,8.8,/,/,/,/,/
Cc1cc(C)n(CC(O)Cn2c3ccc(Cl)cc3c3cc(Cl)ccc32)c(=O)n1 (centres undefined),3.2,4.2,95.3*,-7.0,4.7,-9.0,2.4,3.5,7.4,-2.3,1.7
O=C(O)c1ccc(-c2noc(-c3cccc(Cl)c3)n2)cc1,0.7,10.6,96.5*,98.1*,-1.1,97.0*,98.3*,99.0*,101.8*,97.6*,94.7*
COc1ccccc1C(=O)N1CCc2ccccc21,0.5,8.0,-3.6,3.5,0.1,-1.4,/,/,/,/,/
Cc1ccc2c(c1)COc1c3ccc(C(=O)O)cc3nn1-2,0.9,-68.0,99.7*,94.9*,0.7,95.3*,96.0*,96.2*,101.0*,96.9*,95.2*
CCOC(=O)C1CCN(C(=O)Nc2ccc3c(c2)nc(C)n3C)CC1,-3.7,13.4,2.9,4.3,-0.1,-4.7,/,/,/,/,/
O=C1c2ccccc2C(=O)c2c1ccc1c(=O)n(-c3ccccc3)[nH]c21,8.7,26.1,11.4,2.6,-2.1,13.9,/,/,/,/,/
O=C(Nc1cc([N+](=O)[O-])ccc1O)c1ccc2c(c1)C(=O)N(Cc1ccco1)C2=O,11.3,8.1,38.1,75.7*,2.5,81.6*,47.2,83.5*,74.4*,77.3*,84.4*
COc1ccc2c(c1OC)C(=O)OC2Nc1nc(-c2cc3cc([N+](=O)[O-])ccc3oc2=O)cs1 (centres undefined),-2.7,11.1,65.4*,52.0*,4.6,60.3*,-7.2,-8.8,1.7,22.4,4.7
CC(C)NC(=O)N(C)C[C@H]1Oc2ccc(NS(=O)(=O)c3ccccc3)cc2C(=O)N([C@H](C)CO)C[C@@H]1C,-4.6,11.7,-11.6,3.1,2.8,-8.8,/,/,/,/,/
CC(=O)c1sc(Nc2ccccc2)nc1C,/,-352.2,/,/,-1.6,/,/,/,/,/,/
Cc1cc2ncc(-c3ccccc3)nc2cc1C,8.5,-5.5,96.9*,95.1*,1.5,95.1*,96.9*,99.1*,102.3*,96.1*,91.9*

# From PubChem
